Data set [1] deals with Mus musculus. In words: Anticonvulsant activity in ip dosed mouse assessed as inhibition of maximal electroshock-induced seizures after 0.5 hrs. Format: functional. A digest of the protocol: (§1)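 Male albino mice (CF-1 or Swiss, 18–25 g) received compound suspended in polyethylene glycol 400, i.p., 0.01 ml/g, at 30, 100 and 300 mg/kg. Maximal electroshock and subcutaneous pentylenetetrazole seizure tests were run at 0.5 and 4 h by a previously reported procedure.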
(In general: In the maximal electroshock model the usual endpoint is tonic extension of the hind limbs.)

The test system of data set [2] is Mus musculus. In words: Toxicity in mouse at 300 mg/kg, ip. The data set is classed as organism-based. The conditions noted are these: in vivo. Also noted: dose 300 mg/kg, route intraperitoneal.
In data set [3] the test system is Mus musculus. In words: Sedative-hypnotic effect in mouse assessed as decrease locomotor activity score at 100 mg/kg, ip after 0.5 hrs by actophotometer. Format: functional. The conditions noted are these: route intraperitoneal. A digest of the protocol:
(§2)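 Locomotor activity in mice was read as a digital photocell score on an actophotometer. Baseline was taken 24 h before treatment, then at 30 min and 1 h after 100 mg/kg i.p. Controls received PEG 400. Percent decrease was calculated from the 1 h values. Results are mean ± SEM of six mice, compared with Student's t test.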

The subject of data set [4] is Mus musculus. In words: Sedative-hypnotic effect in mouse assessed as decrease locomotor activity score at 100 mg/kg, ip after 1 hr by actophotometer. The data set is classed as functional. The following applies: route intraperitoneal. In short, it runs like this: as §2
Data set [5] deals with Mus musculus. Kind of data set: Sedative-hypnotic effect in mouse assessed as inhibition of locomotor activity at 100 mg/kg, ip by actophotometer. Format: functional. The following applies: route intraperitoneal. In short, it runs like this: as §2
In data set [6] the test system is Mus musculus. Kind of data set: Anticonvulsant activity in mouse assessed as inhibition of maximal electroshock-induced seizures at 300 mg/kg, ip after 4 hrs. Also noted: dose 300 mg/kg. Format: functional, organism-based. A digest of the protocol:
as §1

Data set [7] has as its system Mus musculus. In words: Anticonvulsant activity in mouse assessed as inhibition of pentylenetetrazole-induced seizure at 300 mg/kg, ip after 0.5 hrs. Format: functional, organism-based. Also noted: dose 300 mg/kg. In short, it runs like this: as §1
The test system of data set [8] is Mus musculus. In words: Neurotoxicity in mouse at 300 mg/kg, ip after 0.5 hrs by rotarod test. Format: toxicity, organism-based. The following applies: in vivo. Also noted: dose 300 mg/kg, route intraperitoneal. In short, it runs like this:
(§3)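 Mice dosed i.p. at 30, 100 and 300 mg/kg in PEG 400 were examined 0.5 and 4 h later on a rotorod. Animals were pre-trained on a 3.2 cm rod turning at 6 rpm. Neurotoxicity meant failing to keep equilibrium for at least 1 min in each of three trials. The value is the minimum dose affecting half or more of the animals.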

Data set [9] deals with Mus musculus. In words: Neurotoxicity in mouse at 300 mg/kg, ip after 4 hrs by rotarod test. The data set is classed as toxicity, organism-based. Also noted: dose 300 mg/kg, route intraperitoneal. The following applies: in vivo. In short, it runs like this: as §3
A general note: The rotarod test checks motor coordination on a turning rod.

The test system of data set [10] is Mus musculus. In words: Anticonvulsant activity in ip dosed mouse assessed as inhibition of maximal electroshock-induced seizures after 4 hrs. The data set is classed as functional. A digest of the protocol:
as §1

The subject of data set [11] is Mus musculus. Kind of data set: Neurotoxicity in ip dosed mouse after 0.5 hrs by rotarod test. Format: toxicity, organism-based. The conditions noted are these: in vivo. A digest of the protocol: as §3
In data set [12] the test system is Mus musculus. Kind of data set: Neurotoxicity in ip dosed mouse after 4 hrs by rotarod test. The data set is classed as toxicity, organism-based. The following applies: in vivo. A digest of the protocol: as §3
Data set [13] deals with Mus musculus. Kind of data set: Sedative-hypnotic effect in mouse assessed as decrease locomotor activity score at 25 mg/kg, po after 0.5 hrs by actophotometer. The data set is classed as functional.
In data set [14] the test system is Mus musculus. Kind of data set: Sedative-hypnotic effect in mouse assessed as decrease locomotor activity score at 25 mg/kg, po after 1 hr by actophotometer. The data set is classed as functional.
In data set [15] the test system is Mus musculus. Kind of data set: Sedative-hypnotic effect in mouse assessed as inhibition of locomotor activity at 25 mg/kg, po by actophotometer. The data set is classed as functional.
Data set [16] has as its system Mus musculus. Kind of data set: Anticonvulsant activity in mouse assessed as inhibition of pentylenetetrazole-induced seizure at 300 mg/kg, ip after 4 hrs. The data set is classed as functional, organism-based. Also noted: dose 300 mg/kg. In short, it runs like this: as §1
Data set [17] has as its system Mus musculus. Kind of data set: Neurotoxicity in mouse at 100 mg/kg, ip after 0.25 hrs by rotarod test. Format: toxicity, organism-based. Also noted: dose 100 mg/kg, route intraperitoneal. The conditions noted are these: in vivo.
The subject of data set [18] is Mus musculus. Kind of data set: Neurotoxicity in mouse at 100 mg/kg, ip after 1 hr by rotarod test. The data set is classed as toxicity, organism-based. Also noted: dose 100 mg/kg, route intraperitoneal. The conditions noted are these: in vivo.
Data set [19] concerns Mus musculus. Kind of data set: Anticonvulsant activity in mouse assessed as inhibition of maximal electroshock-induced seizures at 300 mg/kg, ip after 0.5 hrs. Format: functional, organism-based. Also noted: dose 300 mg/kg. In short, it runs like this:
as §1

For data set [20], the system named is Mus musculus. Kind of data set: Anticonvulsant activity in ip dosed mouse assessed as inhibition of pentylenetetrazole-induced seizure after 0.5 hrs. Format: functional. A digest of the protocol: as §1
The test system of data set [21] is Mus musculus. In words: Anticonvulsant activity in ip dosed mouse assessed as inhibition of pentylenetetrazole-induced seizure after 4 hrs. The data set is classed as functional. In short, it runs like this: as §1
For the next data set, the system named is Rattus norvegicus. In words: Antidepressant activity in Wistar rat assessed as increase in immobility time at 30 mg/kg, ip after 30 mins by forced-swimming test. Format: functional. The following applies: route intraperitoneal.

Activity calls are given as the source filed them. No cut-off for these calls is given here.

Turning to `O=c1c2ccccc2nc(/C=C/c2ccccc2)n1-c1nnc(-c2ccccc2)s1`, the Activity is 30 mg/kg with Mus musculus [1]; “Toxic” with Mus musculus [2]; 472.31 in the data set on Mus musculus [3]; 249.45 with Mus musculus [4]; “Not Active” in the data set with Mus musculus [8]; “Not Active” in the data set with Mus musculus [9]. Besides, the inhibition in vivo at 100 mg/kg in the data set on Mus musculus [5] worked out at 55%. In addition, the result in the data set with Mus musculus [6] and in the data set with Mus musculus [7] was inactive.

For `O=C1NC(=O)C(c2ccccc2)(c2ccccc2)N1` [PHENYTOIN], the Activity amounted to 30 mg/kg in the data set on Mus musculus [1]; 30 mg/kg in the data set with Mus musculus [10]; 100 mg/kg in the data set on Mus musculus [11]; 100 mg/kg in the data set with Mus musculus [12]; 251.02 in the data set on Mus musculus [13]; 164.1 in the data set on Mus musculus [14]. The inhibition in vivo at 25 mg/kg with Mus musculus [15] worked out at 70%. In addition, the outcome with Mus musculus [7] and in the data set on Mus musculus [16] was inactive.

In the case of `O=c1c2ccccc2nc(/C=C/c2ccccc2)n1-c1nnc(-c2cccc(Cl)c2)s1`, the Activity is 100 mg/kg in the data set with Mus musculus [10]; 300 mg/kg with Mus musculus [11]; “Toxic” in the data set with Mus musculus [17]; “Toxic” in the data set on Mus musculus [18]; 319.57 in the data set with Mus musculus [3]; 165.52 in the data set on Mus musculus [4]. Further, the Activity entry in the data set with Mus musculus [9] was “Not Active”. The inhibition in vivo at 100 mg/kg with Mus musculus [5] was determined as 63%. Besides, the result with Mus musculus [19], in the data set with Mus musculus [7] and with Mus musculus [16] was inactive.

As to `NC(=O)N1c2ccccc2C=Cc2ccccc21` [CARBAMAZEPINE], the Activity in the data set on Mus musculus [1] stood at 30 mg/kg; in the data set with Mus musculus [10], 100 mg/kg; in the data set with Mus musculus [20], 100 mg/kg; in the data set on Mus musculus [21], 300 mg/kg; in the data set on Mus musculus [11], 100 mg/kg; with Mus musculus [12], 300 mg/kg. Also, the Activity in the data set on Rattus norvegicus was found to be 240.3 s.

As a reminder, the inhibition in vivo is the drop in the measured response relative to a control, in per cent.

For the origin of these results see ChEMBL document CHEMBL1157208, “Synthesis and CNS depressant activity of some novel 3-[5-substituted 1,3,4-thiadiazole-2-yl]-2-styryl quinazoline-4(3H)-ones” (Eur J Med Chem, 2008).
